The values that follow come from PubChem BioAssay AID493150 (Broad Institute, 2011).

“And” between values parts separate entries of the source, which are not always exact repeats. Equal entries are not always repeated. Results filed as inconclusive are left out. The source made the active and inactive calls.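 Rule for the calls: active = compound whose fitted half-maximal growth inhibition concentration stays within ten times its top tested dose in every replicate test; inconclusive = replicate tests disagree, or flat partial inhibition, or poor curve fit; inactive = every replicate test inactive, including wrong-direction or flat responses.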

System in the first assay: not listed separately
In words: growth inhibition of fluconazole-resistant C. albicans, confirmation, CaCi-2 strain, Alamar Blue, dry powder, set 5 (AID 493150). Conditions: C. albicans CaCi-2 + fluconazole, Alamar Blue growth, 48 h; at 10 µM (top of the series). The method in brief:
(§1)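 Test system: clinical Candida albicans isolate CaCi-2, resistant to fluconazole; Medium: RPMI/MOPS defined medium; Times: 48 h humidified 37 °C exposure, 2 h room-temperature dye step; Measured by: Alamar Blue fluorescence, Ex 544/Em 590 nm.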
`COC(=O)Cn1nc(-c2cncnc2)c2ccccc21`: the activity change, negative = inhibition is -5.14% (inactive).

Still in this assay, the particulars now being: C. albicans CaCi-2 + fluconazole, Alamar Blue growth, 48 h; at 12 µM (top of the series).
Turning to `COC(=O)Cn1nc(-c2ccc(C(F)(F)F)cc2)c2ccccc21`, the activity change, negative = inhibition was -0.629% (inactive). As to `COC(=O)Cn1nc(-c2ccccc2)c2ccc(C#N)cc21`, the activity change, negative = inhibition was -14.7% (inactive). Still for that read-out and setting: the value for `COC(=O)CCn1nc(-c2ccccc2)c2ccccc21` was 1.2% (inactive). With `c1ccc(-c2nn(Cc3nn[nH]n3)c3ccccc23)cc1`, the activity change, negative = inhibition was -7.06% (inactive). In the case of `CC(C)OC(=O)Cn1nc(-c2ccccc2)c2ccccc21`, the activity change, negative = inhibition is 11.7% (inactive).

In the case of `CCOC(=O)Cn1nc(-c2ccccc2)c2ccccc21`, the activity change, negative = inhibition is 4.8% (inactive). For the compound `O=C(Cn1nc(-c2ccccc2)c2ccccc21)Oc1ccccc1`, the activity change, negative = inhibition was -4.43% (inactive).

Turning to `CC(C)(C)OC(=O)Cn1nc(-c2ccccc2)c2ccccc21`, the activity change, negative = inhibition is 17.1% (inactive). For the compound `COCCn1nc(-c2ccccc2)c2ccccc21`, the activity change, negative = inhibition was -9.42% (inactive). The same measure, in the same setting: the value for `N#CCn1nc(-c2ccccc2)c2ccccc21` was -18.5% (inactive). On the same count and under the same terms, the value for `c1ccc(-c2nn(Cc3ncco3)c3ccccc23)cc1` was 1.86% (inactive).

A further assay relates to C. albicans CaCi-2 (fluconazole-resistant clinical isolate) + fluconazole, Alamar Blue growth, 48 h. The description is as above.
Conditions: not given
The procedure, abridged: as §1
As to `COC(=O)Cn1nc(-c2ccccc2)c2ccccc21`, the AC50 is 1.2 µM. On to `COC(=O)Cn1nc(-c2ccccc2)c2ccc(C)cc21`, for which the AC50 is 3.14 µM. `COC(=O)Cn1nc(-c2cccc(C)c2)c2ccccc21`: the AC50 was 0.647 µM.

`COC(=O)Cn1nc(-c2ccccc2)c2ccc(OC)cc21`: the AC50 was 7.51 µM. With `COC(=O)Cn1nc(-c2ccccc2)c2cc(C)ccc21`, the concentration at half-maximal activity (AC50) was 3.28 µM. `COC(=O)Cn1nc(-c2ccccc2)c2ccc(Cl)cc21`: the AC50 is 3.79 µM. Same read-out and setting: under `COC(=O)Cn1nc(-c2ccc(OC)cc2)c2ccccc21` stands 4.22 µM; under `COC(=O)Cn1nc(-c2ccc(F)cc2)c2ccccc21`, 5.61 µM.

On to `COC(=O)Cn1nc(-c2cccc(F)c2)c2ccccc21`, for which the AC50 is 1.41 µM. In the case of `COC(=O)Cn1nc(-c2cccc(OC)c2)c2ccccc21`, the AC50 was 0.44 µM. The same measure, in the same setting: under `COC(=O)Cn1nc(-c2ccccc2OC)c2ccccc21` stands 6.22 µM.

Turning to `COC(=O)Cn1nc(-c2ccccc2)c2cc(F)ccc21`, the AC50 is 4.63 µM. With `COC(=O)Cn1nc(-c2ccccc2)c2ccc(F)cc21`, the AC50 was 5.1 µM. In the case of `COC(=O)Cn1nc(-c2ccccc2)c2cc(OC)ccc21`, the AC50 is 10.4 µM. Same read-out and setting: the value for `O=C(Cn1c2ccccc2c2nc3n(c(=O)c21)CCS3)N1CCCC1` was 1.04 µM and 1.87 µM; that for `COC(=O)Cn1c2ccccc2c2nc3n(c(=O)c21)CCS3` was 3.83 µM.
